Source: ChEMBL document CHEMBL4316645, “Phenolic C-Glycosides and Aglycones from Marine-Derived Aspergillus sp. and Their Anti-Inflammatory Activities” (J Nat Prod, 2019)
The source made the active and inactive calls. The calls are words filed in the database; no cut-off is given here.

How the values were obtained:
RAW264.7 [1] = assay: Inhibition of LPS-induced nitric oxide production in mouse RAW264.7 cells preincubated for 2 hrs followed by LPS-stimulation and measured after 12 hrs by Griess assay; format: functional, cell-based
Method in brief: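 RAW264.7 cells seeded at 2 × 10^5 cells/well and preincubated 24 h, then treated 2 h with test compounds from 40 to 0.5 μM, then stimulated with LPS (1 μg/mL) for 12 h. Supernatant spun at 16 000 rpm for 20 min, mixed with Griess reagent (0.1% naphthyl ethylenediamine dihydrochloride, 1% sulfanilamide, 2% phosphoric acid) for 10 min at rt, read at 540 nm. Means of three independent experiments.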

RAW264.7 [2] = assay: Antiinflammatory activity in mouse RAW264.7 cells assessed as inhibition of LPS-induced IL-6 production preincubated for 2 hrs followed by LPS-stimulation and measured after 12 hrs by ELISA; format: functional, cell-based
Method in brief: (§1)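 Cells seeded at 2 × 10^5 cells/well and preincubated 24 h. They were pretreated 2 h with compound, then given LPS (1 μg/mL) for 12 h. IL-1β and IL-6 in the culture medium were measured by ELISA. Data are mean ± SD (n = 3), analysed by one-way ANOVA with Tukey's test against the LPS-only group.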

RAW264.7 [3] = assay: Antiinflammatory activity in mouse RAW264.7 cells assessed as inhibition of LPS-induced IL-1beta production preincubated for 2 hrs followed by LPS-stimulation and measured after 12 hrs by ELISA; format: functional, cell-based; method in brief: as §1
RAW264.7 [4] = assay: Antiinflammatory activity in mouse RAW264.7 cells assessed as inhibition of LPS-induced COX2 expression at 5 to 10 uM preincubated for 2 hrs followed by LPS-stimulation and measured after 12 hrs by Western blot analysis; format: functional, cell-based
Method in brief: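 After 2 h compound pretreatment and 12 h LPS (1 μg/mL), cells were lysed in 20 mM Tris HCl pH 7.4 with protease inhibitors, and protein was quantified. Lysates were run on SDS-PAGE, transferred to PVDF, and blocked in PBS/0.1% Tween 20/5% skim milk for 1 h at rt. Blots were probed overnight at 4 °C for COX-2 and β-actin, developed by chemiluminescence, and bands quantified by densitometry. Mean ± SD, n = 3.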

[5] = biological target: Transcription factor p65 (Mus musculus) (UniProt Q04207); assay: Inhibition of NFkappaB p65 nuclear translocation in LPS-stimulated mouse RAW264.7 cells at 5 to 10 uM preincubated for 2 hrs followed by LPS-stimulation and measured after 12 hrs by DAPI staining based fluorescence microscopic analysis; format: cell-based
Method in brief: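 Cells were fixed in 4% paraformaldehyde for 20 min and permeabilized with 0.2% Triton X-100 for 30 min. After 5% BSA block for 1 h, they were given anti-p65 primary overnight at 4 °C, then Alexa Fluor 594 secondary (1:500) for 1 h at rt. DAPI (5 μg/mL) was applied 30 min at 37 °C. Imaging used fluorescence microscopy, ex/em 590/617 nm for p65 and 360/450 nm for DAPI.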

Chain of Transcription factor p65 (Mus musculus) (Q04207 whole entry): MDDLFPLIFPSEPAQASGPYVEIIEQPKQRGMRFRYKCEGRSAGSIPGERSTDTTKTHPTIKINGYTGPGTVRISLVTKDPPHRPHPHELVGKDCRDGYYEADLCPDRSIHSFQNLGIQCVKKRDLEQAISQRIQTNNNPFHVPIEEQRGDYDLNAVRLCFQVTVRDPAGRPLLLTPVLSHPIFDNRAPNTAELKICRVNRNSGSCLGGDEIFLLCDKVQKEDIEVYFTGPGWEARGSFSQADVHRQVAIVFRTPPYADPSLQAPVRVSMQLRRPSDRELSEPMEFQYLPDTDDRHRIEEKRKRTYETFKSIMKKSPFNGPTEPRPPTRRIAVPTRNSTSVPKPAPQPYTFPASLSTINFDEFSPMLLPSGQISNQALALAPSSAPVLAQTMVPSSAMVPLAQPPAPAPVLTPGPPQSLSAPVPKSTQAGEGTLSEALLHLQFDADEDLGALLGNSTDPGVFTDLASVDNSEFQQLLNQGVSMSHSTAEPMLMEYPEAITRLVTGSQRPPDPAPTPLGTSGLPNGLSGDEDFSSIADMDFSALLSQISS

Row | Structure (SMILES) | IC50 (RAW264.7 [1]) [µM] | also measured
1 | CCC/C=C/C=C/CCc1cc(O)cc(O)c1C(=O)O | 9.9 | 
2 | C/C=C/C=C/CCc1cc(O)c([C@@H]2O[C@H](CO)[C@@H](O)[C@H](O)[C@H]2O)c(O)c1C(=O)OC | > 40 | 
3 | CCC/C=C\C=C\CCc1cc(O)c([C@@H]2O[C@H](CO)[C@@H](O)[C@H](O)[C@H]2O)c(O)c1C(=O)OC | 14 | 
4 | CC/C=C/C=C/CCc1cc(O)c([C@@H]2O[C@H](CO)[C@@H](O)[C@H](O)[C@H]2O)c(O)c1C(=O)OC | 19 | 
5 | CCC/C=C/C=C\CCc1cc(O)cc(O)c1 | 28 | 
6 | CCC/C=C/C=C\CCc1cc(O)c([C@@H]2O[C@H](CO)[C@@H](O)[C@H](O)[C@H]2O)c(O)c1C(=O)OC | > 40 | 
7 | CCC/C=C/C=C/CCc1cc(O)c([C@@H]2O[C@H](CO)[C@@H](O)[C@H](O)[C@H]2O)c(O)c1 | > 40 | 
8 | CCC/C=C/C=C/C1Cc2cc(O)cc(O)c2C(=O)O1 (configuration not stated) | 17 | 

More lines, main results first:

Row | IC50 (RAW264.7 [1]) [µM] | Structure (SMILES) | also measured
9 | 15 | CCC/C=C/C=C/CCc1cc(O)c([C@@H]2O[C@H](CO)[C@@H](O)[C@H](O)[C@H]2O)c(O)c1C(=O)OCC | 
10 | 6 | CCC/C=C/C=C/CCc1cc(O)cc(O)c1 | inhibition (RAW264.7 [2]): Dose-dependent effect; inhibition (RAW264.7 [3]): Dose-dependent effect; inhibition (RAW264.7 [4]): Active; inhibition [5]: Active
11 | > 40 | CCC/C=C/C=C\CCc1cc(O)c([C@@H]2O[C@H](CO)[C@@H](O)[C@H](O)[C@H]2O)c(O)c1 | 
12 | 30 | CCC/C=C\C=C\CCc1cc(O)c([C@@H]2O[C@H](CO)[C@@H](O)[C@H](O)[C@H]2O)c(O)c1 | 
13 | > 40 | CCC/C=C/C=C/CCc1cc(O)c([C@@H]2O[C@H](CO)[C@@H](O)[C@H](O)[C@H]2O)c(O)c1C(=O)OC | 
